Data: PMC3164867 (Journal of medicinal chemistry, 2009)

Columns and labels:
[1] = system: Molt-4 (T-cell lymphoma) or Raji tumors (B-cell lymphoma); type: in vivo, nude mice
How it was run: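 Athymic Nu/Nu mice, 4–6 weeks old, bore sc Molt-4 or Raji (1 × 10^7 cells, right upper back) and A549 (1 × 10^6 cells, left upper back), studied at 10–15 mm. Under pentobarbital ip anesthesia, Cy5.5-conjugated test compound given iv by tail vein; serial NIRF imaging 5 min–120 h (10 nmol), 30 s exposures. Ex vivo organs and tumors at 24 h (0.25 or 1 nmol); ROI mean intensity minus heart background.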

Solubility = type: physicochemical; conditions: preliminary evidence
activated α4β1 integrin = activated α4β1 integrin (Homo sapiens, UniProt P05556+P13612); type: cell-based; conditions: for potency (in words): SAR summary, Molt-4 cell adhesion
activated α4β1 integrin, sequence (P13612 34-1032): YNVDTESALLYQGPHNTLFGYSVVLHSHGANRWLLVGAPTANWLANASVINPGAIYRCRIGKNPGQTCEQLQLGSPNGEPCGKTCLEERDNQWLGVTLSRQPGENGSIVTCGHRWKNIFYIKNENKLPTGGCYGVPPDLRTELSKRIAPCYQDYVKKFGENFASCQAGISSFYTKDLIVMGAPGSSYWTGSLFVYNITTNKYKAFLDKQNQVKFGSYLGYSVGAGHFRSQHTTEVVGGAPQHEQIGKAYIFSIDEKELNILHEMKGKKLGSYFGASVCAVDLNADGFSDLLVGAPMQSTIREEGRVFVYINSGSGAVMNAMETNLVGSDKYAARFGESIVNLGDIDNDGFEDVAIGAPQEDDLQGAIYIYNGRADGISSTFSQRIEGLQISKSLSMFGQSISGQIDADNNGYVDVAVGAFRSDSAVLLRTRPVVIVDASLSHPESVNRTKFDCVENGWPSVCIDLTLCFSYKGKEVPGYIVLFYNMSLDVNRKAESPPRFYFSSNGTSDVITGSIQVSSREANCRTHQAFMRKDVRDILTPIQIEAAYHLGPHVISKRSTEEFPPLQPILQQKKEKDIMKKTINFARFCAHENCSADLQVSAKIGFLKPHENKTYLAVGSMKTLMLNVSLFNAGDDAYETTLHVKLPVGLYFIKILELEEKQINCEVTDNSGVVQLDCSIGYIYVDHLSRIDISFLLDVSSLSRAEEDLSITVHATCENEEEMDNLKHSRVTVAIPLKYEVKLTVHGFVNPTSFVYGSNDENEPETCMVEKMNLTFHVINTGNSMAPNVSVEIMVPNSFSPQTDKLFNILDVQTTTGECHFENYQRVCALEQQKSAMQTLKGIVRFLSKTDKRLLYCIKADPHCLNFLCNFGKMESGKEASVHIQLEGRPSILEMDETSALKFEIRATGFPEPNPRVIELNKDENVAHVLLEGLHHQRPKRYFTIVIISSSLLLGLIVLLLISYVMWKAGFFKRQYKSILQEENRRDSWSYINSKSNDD
activated α4β1 integrin, sequence (P05556 21-798): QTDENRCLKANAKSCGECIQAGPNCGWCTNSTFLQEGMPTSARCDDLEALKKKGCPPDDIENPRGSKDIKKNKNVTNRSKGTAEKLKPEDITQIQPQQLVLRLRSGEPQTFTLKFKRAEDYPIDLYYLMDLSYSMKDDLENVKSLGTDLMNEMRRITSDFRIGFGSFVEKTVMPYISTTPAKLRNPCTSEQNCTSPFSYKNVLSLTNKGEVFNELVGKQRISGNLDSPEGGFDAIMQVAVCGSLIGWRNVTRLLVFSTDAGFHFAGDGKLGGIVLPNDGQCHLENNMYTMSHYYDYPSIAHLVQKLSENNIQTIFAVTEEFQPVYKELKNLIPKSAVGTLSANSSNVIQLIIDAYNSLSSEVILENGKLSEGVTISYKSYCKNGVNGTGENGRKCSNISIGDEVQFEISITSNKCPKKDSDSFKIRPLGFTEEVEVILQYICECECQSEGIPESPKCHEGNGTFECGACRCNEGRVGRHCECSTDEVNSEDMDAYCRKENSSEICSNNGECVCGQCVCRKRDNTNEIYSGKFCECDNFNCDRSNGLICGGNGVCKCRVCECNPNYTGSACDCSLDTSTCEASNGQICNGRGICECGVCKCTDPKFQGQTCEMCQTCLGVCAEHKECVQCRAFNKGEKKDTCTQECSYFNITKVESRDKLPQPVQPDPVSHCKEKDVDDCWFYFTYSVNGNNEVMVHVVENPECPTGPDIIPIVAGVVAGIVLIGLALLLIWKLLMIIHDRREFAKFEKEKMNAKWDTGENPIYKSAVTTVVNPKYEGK

[2] = iv tail vein, nude mice with Molt-4 or Raji and A549 xenografts, NIRF imaging

In the case of “2-(1E,3E,5E)-5-3-(R)-1-(1-(R)-2-(R)-2-[2-(4-(benzo[d]thiazol-2-ylamino)phenyl)\acetamido]-6-(E)-3-(pyridin-3-yl)acrylamido)hexanamido)-5-carboxypentanamido)cyclohexyl)-27-carbamoyl-1,9,13,21,25,33-hexaoxo-5,17-dioxa-2,8,14,20,26,32-hexa-azaheptatriacontan-37-yl)-1,1-dimethyl-6,8-disulfonato-1H-benzo[e]indol-2(3H)-ylid-ene)penta-1,3-dienyl)-3-ethyl-1,1-di-methyl-1H-benzo[e]indolium-6,8-disulfonate [Compound 6-Cy5.5]”, the “organ signal (in words)” value ([1]; ex vivo NIRF of organs) is reported as “low liver, muscle, lung, and spleen signal”, the “kidney:tumor ratio (in words)” value ([1]; ex vivo NIRF, preliminary, compared with 1-Cy5.5) is reported as “improvement in the kidney:tumor ratio” and the “tumor uptake first observed post injection” value [1, 2] is reported as 5 min. For the same molecule, the “tumor uptake persisted post injection” value [1, 2] was “up to 120 h” and the “solubility (in words)” value (Solubility) was “improved solubility”.
With `NC(=O)C1(NC(=O)[C@H](CCCC(=O)O)NC(=O)[C@H](CCCCNC(=O)/C=C/c2cccnc2)NC(=O)Cc2ccc(Nc3nc4ccccc4[nH]3)cc2)CCCCC1` [Compound 2, reference compound] the “potency relative to bisaryl urea 1 (fold less potent)” value (activated α4β1 integrin; compared with 1) was 10 fold.
For `NC(=O)C1(NC(=O)[C@@H](CCCC(=O)O)NC(=O)[C@@H](CCCCNC(=O)/C=C/c2cccnc2)NC(=O)c2cccc(Nc3nc4cc(Br)ccc4[nH]3)c2)CCCCC1` [Compound 3], the IC50 (activated α4β1 integrin) was 30 nM.
For `Cc1ccc2[nH]c(Nc3ccc(C(=O)N[C@H](CCCCNC(=O)/C=C/c4cccnc4)C(=O)N[C@H](CCCC(=O)O)C(=O)NC4(C(N)=O)CCCCC4)cc3)nc2c1` [Compound 5], the IC50 (activated α4β1 integrin) was 490 nM and the “potency (in words)” value (activated α4β1 integrin) was “mid nM potency”.
With `NC(=O)C1(NC(=O)[C@@H](CCCC(=O)O)NC(=O)[C@@H](CCCCNC(=O)/C=C/c2cccnc2)NC(=O)Cc2ccc(Nc3nc4ccccc4s3)cc2)CCCCC1` [Compound 6, (R)-5-(R)-[2-{2-[4-(Benzothiazol-2-ylamino)-phenyl]acetylamino}-6-(E)-(3-pyridin-3-yl-acryloylamino)hexanoylamino]-5-(1-carbamoylcyclo-hexylcarbamoyl)pentanoic Acid] the “potency (in words)” value (activated α4β1 integrin) was “equipotent to 1”.
For `Cc1cccc2oc(Nc3ccc(CC(=O)N[C@H](CCCCNC(=O)/C=C/c4cccnc4)C(=O)N[C@H](CCCC(=O)O)C(=O)NC4(C(N)=O)CCCCC4)cc3)nc12` [Compound 7], the “potency (in words)” value (activated α4β1 integrin) was “low nM potency”.
In the case of `Cc1cccc2oc(Nc3ccc(C(=O)N[C@H](CCCCNC(=O)/C=C/c4cccnc4)C(=O)N[C@H](CCCC(=O)O)C(=O)NC4(C(N)=O)CCCCC4)cc3)nc12` [Compound 9], the “potency (in words)” value (activated α4β1 integrin) is reported as “complete loss of potency”.
With `NC(=O)C1(NC(=O)[C@@H](CCCC(=O)O)NC(=O)[C@@H](CCCCNC(=O)/C=C/c2cccnc2)NC(=O)c2ccc(Nc3nc4ccccc4o3)cc2)CCCCC1` [Compound 10] the “potency (in words)” value (activated α4β1 integrin) was “complete loss of potency”.
With `NC(=O)C1(NC(=O)[C@@H](CCCC(=O)O)NC(=O)[C@@H](CCCCNC(=O)/C=C/c2cccnc2)NC(=O)c2ccc(Nc3nc4ccccc4s3)cc2)CCCCC1` [Compound 11] the “potency (in words)” value (activated α4β1 integrin) was “mid nM potency”.
